Source: ChEMBL document CHEMBL1828575, “Design, synthesis and antiproliferative activities of biarylolefins based on polyhydroxylated and carbohydrate scaffolds” (Eur J Med Chem, 2011)

Columns and labels:
Format in all cases: functional
[1] = tested on: NCI-H23; experiment: Cytotoxicity against human NCI-H23 cells assessed as cellular growth at 10 uM after 48 hrs by SRB assay
Procedure, shortened: (§1)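 NCI-60 panel lines grown in RPMI 1640 with 5% FBS and 2 mM L-glutamine. Plated at 5000–40,000 cells/well and preincubated 24 h at 37 °C, 5% CO₂, with time-zero plates fixed in TCA. Compounds, dissolved in DMSO and diluted in medium, were applied for 48 h. Cells were TCA-fixed (10% final for adherent, 16% for suspension) and stained with 0.4% SRB in 1% acetic acid. Dye was solubilised in 10 mM Tris base and read at 515 nm; growth was expressed as a percentage of untreated control.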

[2] = tested on: UO-31; experiment: Cytotoxicity against human UO31 cells assessed as cellular growth at 10 uM after 48 hrs by SRB assay; procedure, shortened: as §1
[3] = tested on: CAKI-1; experiment: Cytotoxicity against human Caki1 cells assessed as cellular growth at 10 uM after 48 hrs by SRB assay
Procedure, shortened: (§2)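 NCI60 single-dose screen of cells in RPMI 1640 with 5% FBS and 2 mM L-glutamine, preincubated 24 h at 37 °C, 5% CO₂. Cells were then exposed 48 h to compound added from DMSO stock. TCA-fixed, stained with 0.4% SRB in 1% acetic acid, dye solubilised in 10 mM Tris base and read at 515 nm. Growth is given as percent of untreated control.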

[4] = tested on: MDA-MB-468; experiment: Cytotoxicity against human MDA-MB-468 cells assessed as cellular growth at 10 uM after 48 hrs by SRB assay; procedure, shortened: as §1
[5] = tested on: DU-145; experiment: Cytotoxicity against human DU145 cells assessed as cellular growth at 10 uM after 48 hrs by SRB assay; procedure, shortened: as §2
[6] = tested on: NCI-H23; experiment: Antitumor activity against human NCI-H23 cells after 48 hrs by SRB assay; conditions: NCI-H23, 48 h
Procedure, shortened: (§3)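 NCI60 panel in RPMI 1640 with 5% FBS and 2 mM L-glutamine. Cells were plated at 5000–40,000/well by doubling time, held 24 h, then time-zero plates were TCA-fixed. Five concentrations (10-fold or half-log dilutions of DMSO stocks) were applied for 48 h at 37 °C, 5% CO2. Cells were fixed with cold TCA (10% final adherent, 16% suspension) and stained with 0.4% SRB. Bound dye was dissolved in 10 mM Tris and read at 515 nm. GI50, TGI and LC50 were calculated per line.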

[7] = tested on: UO-31; experiment: Antitumor activity against human UO31 cells after 48 hrs by SRB assay; conditions: UO-31, 48 h
Procedure, shortened: (§4)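 NCI60 panel cells grown in RPMI 1640 with 5% FBS and 2 mM L-glutamine, plated at 5000–40,000 cells/well and preincubated 24 h at 37 °C, 5% CO₂. Compound was added from DMSO at five concentrations, 10-fold or 1/2 log dilutions, then incubated 48 h.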

[8] = tested on: OVCAR-8; experiment: Cytotoxicity against human OVCAR8 cells assessed as cellular growth at 10 uM after 48 hrs by SRB assay; procedure, shortened: as §1
[9] = tested on: OVCAR-5; experiment: Antitumor activity against human OVCAR5 cells after 48 hrs by SRB assay; conditions: OVCAR-5, 48 h; procedure, shortened: as §3
[10] = tested on: SK-MEL-5; experiment: Cytotoxicity against human SK-MEL-5 cells assessed as cellular growth at 10 uM after 48 hrs by SRB assay; procedure, shortened: as §1
[11] = tested on: LOX IMVI; experiment: Cytotoxicity against human LOXIMVI cells assessed as cellular growth at 10 uM after 48 hrs by SRB assay; procedure, shortened: as §2
[12] = tested on: CCRF-CEM; experiment: Antitumor activity against human CCRF-CEM cells after 48 hrs by SRB assay; procedure, shortened: as §3
[13] = tested on: SR; experiment: Cytotoxicity against human SR cells assessed as cellular growth at 10 uM after 48 hrs by SRB assay; procedure, shortened: as §1
[14] = tested on: NCI/ADR-RES; experiment: Antitumor activity against human NCI/ADR-RES cells after 48 hrs by SRB assay; procedure, shortened: as §3
[15] = tested on: OVCAR-4; experiment: Cytotoxicity against human OVCAR4 cells assessed as cellular growth at 10 uM after 48 hrs by SRB assay; procedure, shortened: as §1
[16] = tested on: A549; experiment: Cytotoxicity against human A549 cells assessed as cellular growth at 10 uM after 48 hrs by SRB assay; procedure, shortened: as §2
[17] = tested on: HOP-62; experiment: Cytotoxicity against human HOP62 cells assessed as cellular growth at 10 uM after 48 hrs by SRB assay; procedure, shortened: as §2
[18] = tested on: PC-3; experiment: Cytotoxicity against human PC3 cells assessed as cellular growth at 10 uM after 48 hrs by SRB assay; procedure, shortened: as §1
[19] = tested on: KM12; experiment: Cytotoxicity against human KM12 cells assessed as cellular growth at 10 uM after 48 hrs by SRB assay; procedure, shortened: as §2
[20] = tested on: IGROV-1; experiment: Antitumor activity against human IGROV1 cells after 48 hrs by SRB assay; conditions: IGROV-1, 48 h; procedure, shortened: as §3
[21] = tested on: ACHN; experiment: Cytotoxicity against human ACHN cells assessed as cellular growth at 10 uM after 48 hrs by SRB assay; procedure, shortened: as §2
[22] = tested on: SR; experiment: Antitumor activity against human SR cells after 48 hrs by SRB assay; procedure, shortened: as §4
[23] = tested on: OVCAR-3; experiment: Antitumor activity against human OVCAR3 cells after 48 hrs by SRB assay; conditions: OVCAR-3, 48 h; procedure, shortened: as §3
[24] = tested on: MOLT-4; experiment: Antitumor activity against human MOLT4 cells after 48 hrs by SRB assay; conditions: MOLT-4, 48 h; procedure, shortened: as §3
[25] = tested on: CCRF-CEM; experiment: Cytotoxicity against human CCRF-CEM cells assessed as cellular growth at 10 uM after 48 hrs by SRB assay; procedure, shortened: as §2
[26] = tested on: SK-MEL-28; experiment: Antitumor activity against human SK-MEL-28 cells after 48 hrs by SRB assay; conditions: SK-MEL-28, 48 h; procedure, shortened: as §4
[27] = read-out: LC50 (the source's name)
[28] = read-out: pLC50 (the source's name) (converted)

Which Activity [1] does the source give for `COc1cc(/C(=C2\O[C@@H]([C@H]3COC(C)(C)O3)[C@H]3OC(C)(C)O[C@@H]23)c2ccc3ccccc3c2)cc(OC)c1OC` here?
The Activity was 46.18%.

What about the Activity [2] of the same compound?
Its Activity is 46.81%.

What about the Activity [3] of the same compound?
Its Activity is 38.73%.

What about the Activity [4] of the same compound?
Its Activity is 51.21%.

And the Activity [5]?
Its Activity is 2.86%.

And the GI50 ([6]; read-out: GI50)?
The GI50 was 5.43 µM.

What about the CC50 [6, 27] of the same compound?
The CC50 was over 100 µM.

And the TGI ([6]; read-out: TGI)?
The TGI was over 100 µM.

What about the GI50 ([6]; read-out: pGI50 (converted)) of the same compound?
Its GI50 is 5.37 µM.

What about the CC50 [6, 28] of the same compound?
The CC50 was over 100 µM.

What about the TGI ([6]; read-out: pTGI (converted)) of the same compound?
Its TGI is over 100 µM.

And the GI50 ([7]; read-out: GI50)?
The GI50 was 3.47 µM.

And the CC50 [7, 27]?
Its CC50 is over 100 µM.

And the TGI ([7]; read-out: TGI)?
Its TGI is over 100 µM.

What about the GI50 ([7]; read-out: pGI50 (converted)) of the same compound?
Its GI50 is 3.47 µM.

And the CC50 [7, 28]?
Its CC50 is over 100 µM.

What about the TGI ([7]; read-out: pTGI (converted)) of the same compound?
The TGI was over 100 µM.

What about the Activity [8] of the same compound?
Its Activity is 18.91%.

What about the GI50 ([9]; read-out: GI50) of the same compound?
The GI50 was 14 µM.

And the CC50 [9, 27]?
Its CC50 is over 100 µM.

What about the TGI ([9]; read-out: TGI) of the same compound?
The TGI was over 100 µM.

And the GI50 ([9]; read-out: pGI50 (converted))?
Its GI50 is 3.89 µM.

And the CC50 [9, 28]?
Its CC50 is over 100 µM.

And the TGI ([9]; read-out: pTGI (converted))?
The TGI was 7.94 µM.

And the Activity [10]?
The Activity was 38.25%.

What about the Activity [11] of the same compound?
Its Activity is 46.36%.

And the GI50 ([12]; read-out: GI50)?
Its GI50 is 48.3 µM.

And the CC50 [12, 27]?
The CC50 was over 100 µM.

And the TGI ([12]; read-out: TGI)?
The TGI was over 100 µM.

And the GI50 ([12]; read-out: pGI50 (converted))?
The GI50 was 47.9 µM.

What about the CC50 [12, 28] of the same compound?
Its CC50 is over 100 µM.

What about the TGI ([12]; read-out: pTGI) of the same compound?
Its TGI is over 100 µM.

What about the Activity [13] of the same compound?
The Activity was 51.36%.

And the GI50 [14]?
Its GI50 is 4.26 µM.

What about the LC50 [14] of the same compound?
Its LC50 is over 100 µM.

What about the TGI [14] of the same compound?
The TGI was 22.3 µM.

And the Activity [15]?
The Activity was 25.7%.

What about the Activity [16] of the same compound?
The Activity was -9.4%.

What about the Activity [17] of the same compound?
Its Activity is 47.96%.

And the Activity [18]?
The Activity was 26.98%.

What about the Activity [19] of the same compound?
Its Activity is 33.42%.

And the GI50 ([20]; read-out: GI50)?
Its GI50 is 3.3 µM.

And the CC50 [20, 27]?
Its CC50 is over 100 µM.

What about the TGI ([20]; read-out: TGI) of the same compound?
The TGI was over 100 µM.

What about the GI50 ([20]; read-out: pGI50 (converted)) of the same compound?
The GI50 was 2.82 µM.

What about the CC50 [20, 28] of the same compound?
Its CC50 is over 100 µM.

And the TGI ([20]; read-out: pTGI)?
The TGI was over 100 µM.

And the Activity [21]?
The Activity was 0.86%.

And the GI50 ([22]; read-out: GI50)?
The GI50 was over 100 µM.

What about the CC50 [22, 27] of the same compound?
The CC50 was over 100 µM.

What about the TGI ([22]; read-out: TGI) of the same compound?
The TGI was over 100 µM.

What about the GI50 ([22]; read-out: pGI50 (converted)) of the same compound?
The GI50 was 100 µM.

What about the CC50 [22, 28] of the same compound?
The CC50 was over 100 µM.

And the TGI ([22]; read-out: pTGI)?
The TGI was over 100 µM.

What about the GI50 [23] of the same compound?
The GI50 was 2.39 µM.

What about the TGI [23] of the same compound?
The TGI was 5.67 µM.

And the CC50 [23, 27]?
The CC50 was 21.7 µM.

And the LC50 (concentration killing 50% of cells) [24]?
Its LC50 (concentration killing 50% of cells) is over 100 µM.

What about the GI50 ([24]; read-out: GI50) of the same compound?
The GI50 was over 100 µM.

What about the TGI ([24]; read-out: TGI) of the same compound?
Its TGI is over 100 µM.

What about the GI50 ([24]; read-out: pGI50 (converted)) of the same compound?
The GI50 was 100 µM.

What about the CC50 [24, 28] of the same compound?
Its CC50 is over 100 µM.

What about the TGI ([24]; read-out: pTGI) of the same compound?
The TGI was over 100 µM.

And the Activity [25]?
Its Activity is 82.21%.

And the LC50 (50% lethal concentration) [26]?
The LC50 (50% lethal concentration) was over 100 µM.

And the GI50 ([26]; read-out: GI50)?
Its GI50 is 2.86 µM.

What about the TGI ([26]; read-out: TGI) of the same compound?
Its TGI is 96.5 µM.

And the GI50 ([26]; read-out: pGI50 (converted))?
Its GI50 is 2.88 µM.

And the CC50 [26, 28]?
The CC50 was over 100 µM.

What about the TGI ([26]; read-out: pTGI) of the same compound?
The TGI was over 100 µM.
